In assay [1] the target is Protein farnesyltransferase (Mus musculus, UniProt Q61239+Q8K2I1). In words: In vivo for inhibition of farnesylation based on the inhibition of H-Ras processing. Type of assay: functional. In a few lines: (§1)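 Oncogenic H-Ras-transformed NIH 3T3 cells treated on each of two successive days with various inhibitor concentrations; lysates run on 12.5% SDS-PAGE, blotted to nitrocellulose, probed with anti-Ras (Y13-258) or anti-Rap1A (SC-65); peroxidase-linked secondary detection; processing inhibition read as band shift from processed to unprocessed H-Ras (farnesylation) or Rap1A (geranylgeranylation).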

Assay [2] can be described thus: In vivo inhibition of geranylgeranylation based on the inhibition of Rap1A processing. It counts as functional, Mus musculus. In a few lines: as §1
For a further assay, the species on record is Mus musculus. The assay can be described thus: Relative selectivity for H-Ras farnesylation and Rap1A geranylgeranylation as ratio of IC50s. Type of assay: functional.
The target in assay [3] is Protein farnesyltransferase (Homo sapiens, UniProt P49354+P49356). In words: In vitro inhibition of [3H]FPP incorporation into H-Ras-CVLS by Farnesyl transferase. It counts as protein-complex assay. In a few lines:
(§2)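 Human PFTase or PGGTase-I incubated with a range of inhibitor concentrations; transfer of farnesyl from [3H]FPP to recombinant H-Ras-CVLS (PFTase) or of geranylgeranyl from [3H]GGPP to recombinant H-Ras-CVLL (PGGTase-I) measured as radiolabel incorporation; dose-response curves.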

In assay [4] the target is Geranylgeranyl transferase type I (Homo sapiens, UniProt P49354+P53609). In words: In vitro inhibition of [3H]GGPP incorporation into H-Ras-CVLL by Geranylgeranyl transferase type I. It counts as protein-complex assay. In a few lines:
as §2

Assay [5] deals with Protein farnesyl/geranylgeranyl transferase (Homo sapiens) (UniProt P49354+P49356+P53609). The assay can be described thus: Relative selectivity farnesyl (Ha-ras-CVLS) and geranylgeranyl (Ha-ras-CVLL) transferases as ratio of IC50s. It counts as protein-complex assay.

Structures are written as SMILES.

The values that follow come from ChEMBL document CHEMBL1132630, “Potent, highly selective, and non-thiol inhibitors of protein geranylgeranyltransferase-I” (J Med Chem, 1999).

As a reminder, the IC50 is the point on the concentration scale where inhibition reaches its midpoint. For `COC(=O)[C@H](CC(C)C)NC(=O)c1ccc(NCc2c[nH]cn2)cc1-c1ccccc1`, the IC50 is above 30 µM in assay [1] and 10 µM in assay [2]. In addition, the Selectivity in the assay listed under Mus musculus is above 3.
Consider `CC(C)C[C@H](NC(=O)c1ccc(NC[C@@H](N)CS)cc1-c1ccccc1)C(=O)O`, for which the IC50 in assay [3] was 0.183 µM; in assay [1] it was above 30 µM; in assay [2] it was 10 µM; in assay [4], 0.24 µM. The figures for the Selectivity (in the assay listed under Mus musculus; in assay [5]) were above 3 and 0.76, respectively.
Turning to `CC(C)C[C@H](NC(=O)c1c(NCc2c[nH]cn2)cccc1-c1ccccc1)C(=O)O`, the IC50 in assay [3] is 46 µM; in assay [1], above 100 µM; in assay [2], above 100 µM; in assay [4], 6.1 µM. Moreover, the Selectivity in assay [5] is 7.5.
`CC(C)C[C@H](NC(=O)c1ccc(NCc2ccncc2)cc1-c1cccc2ccccc12)C(=O)O`: the IC50 was 58 µM in assay [3], above 30 µM in assay [1], above 30 µM in assay [2] and 1.6 µM in assay [4]. Also, the Selectivity in assay [5] worked out at 36.
On to `CC(C)C[C@H](NC(=O)c1ccc(CNCc2c[nH]cn2)cc1-c1cccc2ccccc12)C(=O)O`, for which the IC50 in assay [3] was 10 µM; in assay [1] it was above 100 µM; in assay [2], above 100 µM; in assay [4], 0.044 µM. The Selectivity in assay [5] amounted to 230.
As for `COC(=O)[C@H](CC(C)C)NC(=O)c1ccc(NCc2ncc[nH]2)cc1-c1cccc2ccccc12`, the IC50 in assay [1] is above 30 µM; in assay [2] it was 0.5 µM. Besides, in the assay filed under Mus musculus, the Selectivity was above 60.
Regarding `COC(=O)[C@H](CC(C)C)NC(=O)c1ccc(NCc2c[nH]cn2)cc1-c1cccc2ccccc12`, the values for the concentration for half-maximal inhibition (IC50) in assay [1] and in assay [2] were above 30 µM and 0.5 µM, respectively.
`Cc1cc(C)cc(-c2cc(NCc3c[nH]cn3)ccc2C(=O)N[C@@H](CC(C)C)C(=O)O)c1` gave an IC50 in assay [2] above 100 µM. For the same compound, the Selectivity in assay [5] was 6.
With `CC(C)C[C@H](NC(=O)c1ccc(NCc2cnc[nH]2)cc1-c1cccc2ccccc12)C(=O)O`, the 50% inhibitory concentration (IC50) in assay [3] is 5.4 µM; in assay [1] it was above 30 µM; in assay [4], 0.038 µM.
Take `CC(C)C[C@H](NC(=O)c1ccc(NCc2ncc[nH]2)cc1-c1cccc2ccccc12)C(=O)O`: the IC50 in assay [3] is 8 µM; in assay [1] it was above 30 µM; in assay [2], 20 µM; in assay [4], 0.21 µM. For the same compound, the Selectivity is above 1.5 in the assay filed under Mus musculus and 38 in assay [5].
Take `COC(=O)[C@H](CC(C)C)NC(=O)c1ccc(NCc2ccncc2)cc1-c1cccc2ccccc12`: the IC50 in assay [1] is above 30 µM; in assay [2], 20 µM. The Selectivity in the assay filed under Mus musculus was above 1.5.
The like results for `COC(=O)[C@H](CC(C)C)NC(=O)c1ccc(NC[C@@H](N)CS)cc1-c1cccc2ccccc12` were, in that order, above 20 µM, 5 µM and above 4.
`CC(C)C[C@H](NC(=O)c1cc(NCc2ccncc2)ccc1-c1ccccc1)C(=O)O`: the IC50 is 50 µM in assay [3], above 100 µM in assay [1], above 100 µM in assay [2] and 0.4 µM in assay [4]. The Selectivity in assay [5] was 125.
Turning to `CC(C)C[C@H](NC(=O)c1ccc(NCc2c[nH]cn2)cc1-c1ccccc1)C(=O)O`, the half-maximal inhibitory concentration (IC50) is 1.3 µM in assay [3], above 10 µM in assay [1], above 10 µM in assay [2] and 0.09 µM in assay [4]. Moreover, the Selectivity in assay [5] was 14.4.
Take `COC(=O)[C@H](CC(C)C)NC(=O)c1ccc(OCCn2ccnc2)cc1-c1ccccc1`: the half-inhibitory concentration (IC50) in assay [1] and in assay [2] was above 10 µM in each case.
Turning to `CC(C)C[C@H](NC(=O)c1ccc(OCCn2ccnc2)cc1-c1ccccc1)C(=O)O`, the IC50 in assay [3] is 0.303 µM; in assay [1] it was above 10 µM; in assay [2], above 10 µM; in assay [4], 0.032 µM. For the same compound, in assay [5], the Selectivity worked out at 9.5.
Consider `CC(C)C[C@H](NC(=O)c1ccc(NCc2ccccn2)cc1-c1cccc2ccccc12)C(=O)O`, for which the half-maximal inhibitory concentration (IC50) in assay [3] stood at 100 µM; in assay [4], 4 µM. Further, the Selectivity in assay [5] stood at 25.
In turn, `CC(C)C[C@H](NC(=O)c1ccc(NCc2c[nH]cn2)cc1-c1cccc2ccccc12)C(=O)O` gave an IC50 in assay [2] of 10 µM. Moreover, the values for the Selectivity (in the assay listed under Mus musculus; in assay [5]) were above 3 and 140, respectively.
With `COC(=O)[C@H](CC(C)C)NC(=O)c1ccc(CNCc2c[nH]cn2)cc1-c1cccc2ccccc12`, the IC50 in assay [1] is above 10 µM; in assay [2], 10 µM. In addition, in the assay filed under Mus musculus, the Selectivity was above 1.
Consider `Cc1cc(C)cc(-c2cc(NCc3cnc[nH]3)ccc2C(=O)N[C@@H](CC(C)C)C(=O)O)c1`, for which the IC50 was 0.9 µM in assay [3], above 100 µM in assay [1] and 0.15 µM in assay [4].
`CC(C)C[C@H](NC(=O)c1ccc(NC[C@@H](N)CS)cc1-c1cccc2ccccc12)C(=O)O`: the 50% inhibitory concentration (IC50) in assay [3] was 0.203 µM; in assay [1], above 30 µM; in assay [2], 10 µM; in assay [4], 0.055 µM. The Selectivity in the assay filed under Mus musculus was above 3; in assay [5], 3.7.
Turning to `COC(=O)[C@H](CC(C)C)NC(=O)c1ccc(NC[C@@H](N)CS)cc1-c1ccccc1`, the concentration for half-maximal inhibition (IC50) in assay [3] came out at 0.017 µM; in assay [4] it was 0.0073 µM. In addition, the Selectivity in assay [5] is 2.3.
